The values that follow come from ChEMBL document CHEMBL2177045, “Chemical subtleties in small-molecule modulation of peptide receptor function: the case of CXCR3 biaryl-type ligands” (J Med Chem, 2012).

Each structure is given as a SMILES string. Active and inactive are the calls of the source. The calls are words filed in the database; no cut-off is given here.

Experiment [1] concerns the target T1, C-X-C chemokine receptor type 3 (Homo sapiens) (UniProt P49682).
T1 sequence (whole entry): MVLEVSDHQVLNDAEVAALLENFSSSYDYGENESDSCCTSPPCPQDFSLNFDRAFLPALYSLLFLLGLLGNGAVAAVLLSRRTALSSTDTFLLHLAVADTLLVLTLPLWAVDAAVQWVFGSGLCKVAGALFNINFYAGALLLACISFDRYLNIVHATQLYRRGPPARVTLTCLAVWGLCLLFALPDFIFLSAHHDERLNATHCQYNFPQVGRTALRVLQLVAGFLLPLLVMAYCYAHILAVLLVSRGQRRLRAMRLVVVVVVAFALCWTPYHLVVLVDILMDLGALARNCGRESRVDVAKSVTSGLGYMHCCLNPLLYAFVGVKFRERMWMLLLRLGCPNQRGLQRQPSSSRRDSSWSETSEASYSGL
Nature of the experiment: Agonist activity at CXCR3 expressed in HEK293 cells by [35S]GTPgamma binding assay relative to CXCL11. It counts as functional, cell-based. The procedure, abridged: (§1)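 Membranes (5 μg/well) from HEK293 cells stably expressing CXCR3, incubated with CXCL11 or ligands. Buffer 50 mM HEPES, 10 mM MgCl2, 100 mM NaCl, pH 7.2, with 3 μM GDP and 300 pM [35S]GTPγS, 1 h at room temperature. Filtered on GF/B, incorporated label counted. Response normalized to CXCL11 (α = 1) to give relative efficacy; mean ± SEM of ≥3 independent experiments.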

The target of experiment [2] is T2, C-X-C chemokine receptor type 3 (Homo sapiens, UniProt P49682).
T2 sequence (P49682 whole entry): T1 sequence (whole entry)
The experiment in a line: Agonist activity at CXCR3 expressed in HEK293 cells by [35S]GTPgamma binding assay. It counts as functional, cell-based. Put shortly: as §1

Experiment [3] concerns the target T2, C-X-C chemokine receptor type 3. The experiment in a line: Displacement of [125I]CXCL10 from CXCR3 expressed in HEK293 cells. It counts as cell-based. Put shortly:
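Competition binding against [125I]CXCL10 using membranes from HEK293 cells stably expressing CXCR3. Affinities reported as pKi; mean ± SEM of at least three independent experiments.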
Background: In a radioligand displacement assay an active substance lowers the binding of a labelled ligand.

Experiment [4] addresses T1, C-X-C chemokine receptor type 3 (Homo sapiens). The experiment in a line: Agonist activity at CXCR3 expressed in HEK293 cells by CRE-luciferase reporter gene assay. The class given is functional, cell-based. Put shortly: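 HEK293 cells stably expressing CXCR3, transfected with a CRE-luciferase reporter plasmid. Medium swapped for serum-free medium with 0.05% BSA plus ligands for 5 h. Then replaced by luciferin substrate solution (Tris-phosphate pH 7.8, glycerol, Triton X-100, DTT, MgCl2, 825 μM ATP, beetle luciferin) and luminescence read.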

For experiment [5] the target is unchanged. The experiment in a line: Agonist activity at CXCR3 expressed in HEK293 cells in presence of CXCR3 antagonist (R)-N-(1-(3-(4-ethoxyphenyl)-4-oxo-3,4-dihydropyrido[2,3-d]pyrimidin-2-yl)ethyl)-2-(4-fluoro-3-(trifluoromethyl)phenyl)-N-(pyridin-3-ylmethyl)acetamide by [35S]GTPgamma binding assay. It counts as functional, cell-based. The procedure, abridged:
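[35S]GTPγS incorporation on membranes (5 μg/well) of HEK293 cells stably expressing CXCR3. Buffer 50 mM HEPES, 10 mM MgCl2, 100 mM NaCl, pH 7.2, 3 μM GDP, 300 pM [35S]GTPγS, 1 h at room temperature. In antagonist mode, antagonist added 30 min before [35S]GTPγS. Read by filtration and counting.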

Regarding `COc1ccccc1-c1ccc(C[N+](C)(C)CC2=CC[C@H]3C[C@@H]2C3(C)C)cc1`, the Ratio in experiment [1] turned out to be 0.36. In addition, in experiment [2], the midpoint of the response, the EC50, lay at 12.6 µM. Affinity in experiment [3] was put at a Ki of 0.158 µM.

Regarding `CC1(C)[C@H]2CC=C(C[N+](C)(C)Cc3ccc(-c4cccc(Br)c4)cc3)[C@@H]1C2`, the Ratio in experiment [1] worked out at 0.08. Besides, in experiment [3], the Ki (as a rule, a dissociation constant, usually derived from enzyme kinetics or from competition with a known ligand) is 0.2 µM.

Take `CC1(C)[C@H]2CC=C(C[N+](C)(C)Cc3ccc(-c4ccccc4Br)cc3)[C@@H]1C2`: the Ratio in experiment [1] was found to be 0.95. In addition, a half-maximal effect in experiment [2] (EC50) was put at 0.794 µM. In experiment [3], this compound showed an inhibition constant (Ki) of 0.0631 µM.

`CC1(C)[C@@H]2CC=C(C[N+](C)(C)Cc3ccc(-c4ccccc4I)cc3)[C@H]1C2`: the Ratio in experiment [1] was found to be 0.98. Further, the EC50 (as a rule, the concentration needed to bring the measured effect to its halfway point) in experiment [2] is 0.631 µM. Moreover, in experiment [3], the inhibition constant (Ki) was 0.0501 µM.

Take `CC1(C)[C@@H]2CC=C(C[N+](C)(C)Cc3ccc(-c4cccc(Cl)c4)cc3)[C@H]1C2`: the Ratio in experiment [1] amounted to 0.05. The same compound had an inhibition constant (Ki) in experiment [3] of 0.316 µM.

For the compound `Cc1cccc(C)c1-c1ccc(C[N+](C)(C)CC2=CC[C@H]3C[C@@H]2C3(C)C)cc1`, the Ratio in experiment [1] is 0.19. The compound also showed an EC50 in experiment [2] of 7.94 µM. Further, the affinity in experiment [3], expressed as Ki, was 1 µM.

`NCCCC[C@H](NC(=O)[C@@H]1Cc2ccccc2CN1C(=O)CCC(=O)c1ccccc1)C(=O)NCC(c1ccccc1)c1ccccc1`: the Ratio in experiment [1] was 0.96. The inhibition constant Ki in experiment [3] is 0.0398 µM.

For the compound `CC1(C)[C@H]2CC[C@@H](C[N+](C)(C)Cc3ccc(-c4ccccc4I)cc3)[C@@H]1C2`, the Ratio in experiment [1] is 0.83. For the same compound, the midpoint of the response in experiment [2], the EC50, lay at 1.26 µM. In experiment [3], this compound showed an inhibitory constant (Ki) of 0.1 µM.

On to `CC1(C)[C@H]2CC=C(C[N+](C)(C)Cc3ccc(-c4cccc(Cl)c4)cc3)[C@@H]1C2`, for which the Ratio in experiment [1] stood at 0.05. Further, in experiment [4], the outcome was inactive. The compound further had a Ki in experiment [3] of 0.251 µM.

Regarding `CC1(C)[C@H]2CC=C(C[N+](C)(C)Cc3ccc(-c4cccc(Cl)c4)c(Cl)c3)[C@@H]1C2`, in experiment [1], the Ratio stood at 0.03. For the same compound, the Ki in experiment [3] was 0.501 µM.

For the compound `CCOc1ccc(-n2c([C@@H](C)N(Cc3cccnc3)C(=O)Cc3ccc(F)c(C(F)(F)F)c3)nc3ncccc3c2=O)cc1`, the Ratio in experiment [1] amounted to 0. The same compound had an inhibitory constant (Ki) in experiment [3] of 0.01 µM.

As for `CC1(C)[C@H]2CC=C(C[N+](C)(C)Cc3ccc(-c4ccccc4I)cc3)[C@@H]1C2`, in experiment [1], the Ratio came to 0.99. For the same compound, the outcome in experiment [5] was inactive. In experiment [4], the result was Active. Further, the midpoint of the response in experiment [2], the EC50, lay at 1 µM. Also, the Ki in experiment [3] was 0.0631 µM.

Regarding `CC1(C)[C@H]2CC=C(C[N+](C)(C)Cc3ccc(-c4c(Cl)cccc4Cl)cc3)[C@@H]1C2`, the Ratio in experiment [1] came to 0.42. For the same compound, the response in experiment [2] was half-maximal at 2 µM (EC50). In experiment [3], this compound gave a Ki of 0.398 µM.

For `CC1(C)[C@H]2CC=C(C[N+](C)(C)Cc3ccc(-c4ccccc4O)cc3)[C@@H]1C2`, the Ratio in experiment [1] was 0.07. In addition, the Ki in experiment [3] is 2 µM.

In the case of `CC1(C)[C@H]2CC(C[N+](C)(C)Cc3ccc(-c4ccccc4I)cc3)=C[C@@H]1C2`, the Ratio in experiment [1] amounted to 1.05. The compound further had a half-maximal effective concentration (EC50) in experiment [2] of 1.58 µM. In addition, in experiment [3], the affinity corresponds to a Ki of 0.2 µM.

As to `CC1(C)[C@H]2CC=C(C[N+](C)(C)Cc3ccc(-c4cccc(Cl)c4Cl)cc3)[C@@H]1C2`, in experiment [1], the Ratio amounted to 0.31. Further, the EC50 in experiment [2] was 0.631 µM. In addition, the affinity in experiment [3], expressed as Ki, was 0.398 µM.

As to `CC1(C)[C@H]2CC=C(C[N+](C)(C)Cc3ccc4c(c3)Cc3ccccc3-4)[C@@H]1C2`, the Ratio in experiment [1] is 0.03. Also, the Ki in experiment [3] is 0.398 µM.

Regarding `CC1(C)[C@H]2CC=C(C[N+](C)(C)Cc3ccc(-c4ccccc4Cl)c(Cl)c3)[C@@H]1C2`, the Ratio in experiment [1] was 0.3. In experiment [2], this compound had an EC50 of 0.794 µM. In experiment [3], this compound showed a Ki of 0.2 µM.

Consider `CC1(C)[C@H]2CC=C(C[N+](C)(C)Cc3ccc(Cl)cc3)[C@@H]1C2`, for which the Ratio in experiment [1] was found to be 0.02.

Consider `Cc1ccccc1-c1ccc(C[N+](C)(C)CC2=CC[C@H]3C[C@@H]2C3(C)C)cc1`, for which the Ratio in experiment [1] came out at 0.2. In experiment [2], this compound gave a concentration giving a half-maximal response (EC50) of 1.26 µM. In experiment [3], this compound gave a Ki of 0.158 µM.

Take `CC1(C)[C@H]2CC=C(C[N+](C)(C)Cc3ccc(-c4cc(Cl)ccc4Cl)cc3)[C@@H]1C2`: in experiment [1], the Ratio worked out at 0.64. The outcome in experiment [4] was Active. For the same compound, the EC50 in experiment [2] is 5.01 µM. For the same compound, affinity in experiment [3] was put at a Ki of 0.251 µM.

For `CC1(C)[C@H]2CC=C(C[N+](C)(C)Cc3ccc(-c4ccccc4Cl)cc3)[C@@H]1C2`, in experiment [1], the Ratio was 0.73. Moreover, the result in experiment [5] was inactive. In experiment [2], this compound had a half-maximal effective concentration (EC50) of 1.58 µM. In experiment [3], this compound showed a Ki of 0.1 µM.

For the compound `CC1(C)[C@H]2CC=C(C[N+](C)(C)Cc3ccc(-c4ccccc4)cc3)[C@@H]1C2`, the Ratio in experiment [1] worked out at 0.11. Further, the inhibition constant Ki in experiment [3] was 0.631 µM.

On to `CC1(C)[C@H]2CC=C(C[N+](C)(C)Cc3ccc(-c4ccccc4F)cc3)[C@@H]1C2`, for which the Ratio in experiment [1] is 0.2. The compound further showed a concentration for a half-maximal effect (EC50) in experiment [2] of 1.26 µM. Besides, the affinity in experiment [3] corresponds to a Ki of 0.501 µM.

For `CC1(C)[C@H]2CC=C(C[N+](C)(C)Cc3ccc(-c4ccccc4)c(Cl)c3)[C@@H]1C2`, the Ratio in experiment [1] worked out at 0.06. The affinity in experiment [3], expressed as Ki, was 0.631 µM.

`CC1(C)[C@H]2CC(C[N+](C)(C)Cc3ccc(-c4cccc(Cl)c4)cc3)=C[C@@H]1C2`: the Ratio in experiment [1] is 0.07. In addition, in experiment [3], the affinity, expressed as Ki, was 0.501 µM.

`CC1(C)[C@H]2CC=C(C[N+](C)(C)Cc3ccccc3)[C@@H]1C2`: the Ratio in experiment [1] was found to be 0.04. The compound further had a Ki in experiment [3] of 2.51 µM.

Regarding `CC1(C)[C@H]2CC[C@@H](C[N+](C)(C)Cc3ccc(-c4cccc(Cl)c4)cc3)[C@@H]1C2`, the Ratio in experiment [1] turned out to be 0.07. For the same compound, the inhibitory constant (Ki) in experiment [3] was 0.501 µM.
